This note sets out measurements from ChEMBL document CHEMBL4152379, “Discovery of Pyrrolidine Sulfonamides as Selective and Orally Bioavailable Antagonists of Transient Receptor Potential Vanilloid-4 (TRPV4)” (J Med Chem, 2018).

≈ marks a conversion by molar mass, not a printed value.

Data set [1] deals with Transient receptor potential cation channel subfamily V member 4 (Homo sapiens, UniProt Q9HBA0). Kind of data set: Antagonist activity at human TRPV4 expressed in BHK/AC9 or HEK MSR2 cells assessed as inhibition of GSK634775-induced Ca2+ flux pre-incubated for 10 mins before agonist addition by FLIPR assay. On the technique in general: Calcium flux is commonly read through the fluorescence of an indicator in the cells.
Transient receptor potential cation channel subfamily V member 4, sequence (Q9HBA0 whole entry): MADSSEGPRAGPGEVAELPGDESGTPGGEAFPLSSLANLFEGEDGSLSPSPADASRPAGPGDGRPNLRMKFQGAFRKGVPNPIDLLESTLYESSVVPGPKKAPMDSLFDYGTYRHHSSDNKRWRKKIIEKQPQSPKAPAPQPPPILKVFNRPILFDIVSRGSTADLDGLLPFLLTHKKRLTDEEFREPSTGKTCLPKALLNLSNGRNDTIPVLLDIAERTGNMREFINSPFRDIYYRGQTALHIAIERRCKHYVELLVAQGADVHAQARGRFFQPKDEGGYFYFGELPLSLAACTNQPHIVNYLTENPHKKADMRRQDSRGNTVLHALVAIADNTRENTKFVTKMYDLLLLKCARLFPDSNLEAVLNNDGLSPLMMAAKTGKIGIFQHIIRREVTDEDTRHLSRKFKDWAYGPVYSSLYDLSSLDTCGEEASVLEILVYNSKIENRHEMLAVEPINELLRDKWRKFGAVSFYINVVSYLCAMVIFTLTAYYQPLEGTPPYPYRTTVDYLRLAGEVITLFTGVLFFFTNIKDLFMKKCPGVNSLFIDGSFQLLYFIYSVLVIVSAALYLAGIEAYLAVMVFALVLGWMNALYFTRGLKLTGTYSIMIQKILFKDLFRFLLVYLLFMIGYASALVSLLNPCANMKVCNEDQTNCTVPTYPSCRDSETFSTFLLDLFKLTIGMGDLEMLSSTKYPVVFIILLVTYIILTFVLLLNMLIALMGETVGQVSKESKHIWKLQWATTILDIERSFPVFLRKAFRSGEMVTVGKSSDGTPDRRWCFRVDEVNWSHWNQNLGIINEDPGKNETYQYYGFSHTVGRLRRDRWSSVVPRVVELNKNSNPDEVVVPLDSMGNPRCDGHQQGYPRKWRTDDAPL

Data set [2] deals with Rattus norvegicus. Put plainly: In vivo antagonist activity at TRPV4 in iv dosed Sprague-Dawley rat assessed as inhibition of GSK1016790A-induced increase in lung wet weight by measuring lung weight/body weight ratio in at 0.03 to 0.23 mg/kg, iv dosed via bolus dose followed by iv infusion at 0.6 to 5.1 ug/kg/min for 60 mins. In kind it is functional, organism-based. Put shortly:
(§1)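 Sprague-Dawley rats given an i.v. bolus loading dose, then a 60 min continuous i.v. infusion to reach steady-state plasma exposure. Challenged with GSK1016790A at 10 μg/kg/min by 10 min i.v. infusion. Mean arterial pressure and lung wet weight/body weight ratio recorded. Mean ± SEM; comparisons by ANOVA with Dunnett's or Bonferroni post hoc tests.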

The nature of data set [3]: Aqueous solubility of the compound. In kind it is physicochemical. The conditions noted are these: buffer.
Data set [4] can be described thus: Steady state plasma concentration in Sprague-Dawley rat at 0.03 mg/kg, iv dosed via bolus dose followed by iv infusion at 0.6 ug/kg/min for 60 mins. The conditions noted are these: in vivo, 1 h. In kind it is ADME, organism-based.
The nature of data set [5]: Lipophilicity, log D of the compound by chromatography. In kind it is physicochemical.
Data set [6] relates to Rattus norvegicus. Kind of data set: In vivo antagonist activity at TRPV4 in iv dosed Sprague-Dawley rat assessed as inhibition of GSK1016790A-induced reduction in mean arterial pressure at 0.03 to 0.23 mg/kg, iv dosed via bolus dose followed by iv infusion at 0.6 to 5.1 ug/kg/min for 60 mins. In kind it is functional, organism-based. Put shortly: as §1
For data set [7], the species on record is Rattus norvegicus. Put plainly: Unbound clearance in Sprague-Dawley rat. In kind it is ADME, organism-based. The conditions noted are these: in vivo.
For data set [8], the system named is Rattus norvegicus. Put plainly: In vivo antagonist activity at TRPV4 in iv dosed Sprague-Dawley rat assessed as inhibition of GSK1016790A-induced reduction in mean arterial pressure at 0.23 mg/kg, iv dosed via bolus dose followed by iv infusion at 5.1 ug/kg/min for 60 mins. In kind it is functional. The method, boiled down:
as §1

A short description of data set [9]: Steady state plasma concentration in Sprague-Dawley rat at 0.08 mg/kg, iv dosed via bolus dose followed by iv infusion at 1.7 ug/kg/min for 60 mins. To be noted: in vivo, 1 h. In kind it is ADME, organism-based.
A short description of data set [10]: Fraction unbound in Sprague-Dawley rat plasma. In kind it is ADME, cell-free.
A short description of data set [11]: Steady state plasma concentration in Sprague-Dawley rat at 0.23 mg/kg, iv dosed via bolus dose followed by iv infusion at 5.1 ug/kg/min for 60 mins. The conditions noted are these: in vivo, 1 h. In kind it is ADME, organism-based.
Data set [12] is described as follows: MRT in iv dosed Sprague-Dawley rat. In kind it is ADME, organism-based. The conditions noted are these: in vivo. The method, boiled down:
(§2)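 Male Sprague-Dawley rats with femoral vein, femoral artery and gastric catheters; noncrossover design, 2 rats per route; cassette dosing of up to five compounds. i.v. target 1 mg/kg in 5% DMSO/20% Cavitron (pH 4), infused over 30 min. Oral gastric bolus target 2 mg/kg in 5% DMSO/6% Cavitron (pH 4). Plasma sampled to 24 h and measured by HPLC−MS/MS. Noncompartmental analysis; F from dose-normalized AUC(0−∞) relative to mean i.v. AUC.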

The subject of data set [13] is Rattus norvegicus. Kind of data set: In vivo antagonist activity at TRPV4 in iv dosed Sprague-Dawley rat assessed as inhibition of GSK1016790A-induced increase in lung wet weight by measuring lung weight/body weight ratio in at 0.23 mg/kg, iv dosed via bolus dose followed by iv infusion at 5.1 ug/kg/min for 60 mins. In kind it is functional. Put shortly: as §1
Data set [14] is described as follows: Oral bioavailability in Sprague-Dawley rat. In kind it is ADME, organism-based. To be noted: in vivo. The method, boiled down:
as §2

The nature of data set [15]: Clearance in iv dosed Sprague-Dawley rat. In kind it is ADME, organism-based. The conditions noted are these: in vivo. The method, boiled down: as §2

In general, IC50 refers to the concentration that inhibits the measured activity by half. With `N#Cc1ccc(OC[C@@]2(O)CN(S(=O)(=O)c3ccc(Cl)cc3Cl)C[C@@H]2O)cc1F` (racemic), the IC50 in data set [1] stood at 150 nM.

Turning to `N#Cc1ccc(O[C@H]2CN(S(=O)(=O)c3ccc(Cl)cc3Cl)C[C@H]2O)cc1F` (racemic), the IC50 in [1] is 100 nM.

For the compound `N#Cc1ccc(O[C@H]2CN(S(=O)(=O)c3ccc(Cl)cc3Cl)C[C@H]2CO)cc1F` (racemic), the IC50 in data set [1] is 50 nM.

Regarding `N#Cc1ccc(O[C@H]2CN(S(=O)(=O)c3ccc(Cl)cc3Cl)C[C@@H]2O)cc1F` (racemic), the IC50 in [1] came to 40 nM.

Consider `N#Cc1ccc(O[C@H]2CN(S(=O)(=O)c3ccc(Cl)cc3Cl)C[C@@H]2CO)cc1F` (racemic), for which the IC50 in data set [1] amounted to 200 nM.

Consider `N#Cc1ccc(O[C@H]2CN(S(=O)(=O)c3ccc(Cl)cc3Cl)C[C@@]2(O)CO)cc1F` (racemic), for which the IC50 in [1] stood at 4 nM.

As usually defined, the solubility is how much of the substance goes into solution per volume. Read a low solubility as little dissolved substance. Broadly, the chromatographic logD is a lipophilicity value derived from retention on a column. A higher chromatographic logD goes with higher lipophilicity. Broadly, the fraction unbound is free concentration divided by total concentration. In general, MRT refers to the average time that molecules of a dose stay in the body. One may read the bioavailability as the share of a dose that reaches the circulation, judged against a reference dose that is usually intravenous. A higher bioavailability goes with good availability. For orientation: clearance means a measure of how efficiently the substance is removed, as volume per time. Higher therefore signals efficient removal. Regarding `N#Cc1ccc(O[C@H]2CN(S(=O)(=O)c3ccc(C(F)(F)F)cc3C#N)C[C@@]2(O)CO)cc1F`, the inhibition result in the data set with Rattus norvegicus [2] and with Rattus norvegicus [6] was “Dose-dependent effect” in each case. This compound also registered a solubility in data set [3] of 90 µM (≈ 43.7 µg/mL). Besides, the results for the Cpss in data set [4], in [9] and in data set [11] were 30 nM, 40 nM and 90 nM, respectively. Further, the IC50 in [1] was determined as 1 nM. Besides, the chromatographic logD in data set [5] came to 4.6. Also, the CL free in the data set listed under Rattus norvegicus [7] was 1400 mL/min/kg. Besides, the “inhibition (INH)” value in the data set on Rattus norvegicus [8] and in the data set on Rattus norvegicus [13] was 100% in each case. The fraction unbound in data set [10] amounted to 0.049. In data set [12], this compound came in with an MRT of 0.8 h. Besides, the bioavailability in data set [14] amounted to 72%. Also, the clearance in data set [15] worked out at 82 mL/min/kg.

For `N#Cc1ccc(OC[C@@H]2CN(S(=O)(=O)c3ccc(Cl)cc3Cl)C[C@H]2O)cc1F` (racemic), the IC50 in data set [1] worked out at 1000 nM.

`N#Cc1ccc(OCC2(O)CN(S(=O)(=O)c3ccc(Cl)cc3Cl)C2)cc1F`: the IC50 in data set [1] was determined as 50 nM.

As to `N#Cc1ccc(OCC2CCN(S(=O)(=O)c3ccc(Cl)cc3Cl)CC2)cc1F`, the IC50 in data set [1] stood at 6300 nM.

With `N#Cc1ccc(OC[C@H]2CN(S(=O)(=O)c3ccc(Cl)cc3Cl)C[C@H]2O)cc1F` (racemic), the IC50 in data set [1] is 1500 nM.

Regarding `N#Cc1ccc(OC2CCN(S(=O)(=O)c3ccc(Cl)cc3Cl)C2)cc1F` (racemic), the IC50 in data set [1] came out at 320 nM.

As to `N#Cc1ccc(OCC2(O)CCN(S(=O)(=O)c3ccc(Cl)cc3Cl)C2)cc1F` (racemic), the IC50 in data set [1] was determined as 150 nM.

For the compound `N#Cc1ccc(O[C@H]2CN(S(=O)(=O)c3ccc(Cl)cc3Cl)C[C@]2(O)CO)cc1F` (racemic), the IC50 in [1] amounted to 100 nM.

For `N#Cc1ccc(OCC2(O)CCN(S(=O)(=O)c3ccc(Cl)cc3Cl)CC2)cc1F`, the solubility in [3] is 7.5 µM (≈ 3.44 µg/mL). Further, the IC50 in data set [1] stood at 130 nM. The compound further registered a chromatographic logD in [5] of 6.3. This compound displayed a CL free in the data set filed under Rattus norvegicus [7] of 1461 mL/min/kg. The compound also returned a fraction unbound in [10] of 0.013. The compound also came in with an MRT in [12] of 1.5 h. In [14], this compound yielded a bioavailability of 56%. Moreover, the clearance in [15] worked out at 19 mL/min/kg.
